Measurements as given in ChEMBL document CHEMBL3102786, “Anilides and quinolones with nitrogen-bearing substituents from benzothiophene and thienothiophene series: synthesis, photochemical synthesis, cytostatic evaluation, 3D-derived QSAR analysis and DNA-binding properties” (Eur J Med Chem, 2014).
Calls of active or inactive are those of the source. The rule behind the calls is not given here.

How the values were obtained:
MCF7 = test: Cytotoxicity against human MCF7 cells after 72 hrs by MTT assay; format: functional, cell-based
How it was run: (§1)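 HCT 116 and H 460 were seeded at 3×10^4 cells/mL and MCF-7 at 5×10^4 cells/mL in DMEM with 10% FBS, 2 mM glutamine and antibiotics, at 37 °C in 5% CO2. Compounds were added after 24 h (DMSO <1%). After 72 h, MTT absorbance was read at 570 nm. Runs were technical quadruplicates with ≥2 biological replicates, and IC50 was obtained by linear interpolation around 50% growth.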

[1] = Cytotoxicity against human H460 cells after 72 hrs by MTT assay; format: functional, cell-based, NCI-H460; how it was run: as §1
HCT-116 = test: Cytotoxicity against human HCT116 cells after 72 hrs by MTT assay; format: functional, cell-based; how it was run: as §1
DNA [2] = test: Binding affinity to calf thymus DNA assessed as hypochromic effect at 20 uM by UV-Visible spectroscopy relative to control; format: nucleic-acid assay; settings: Bos taurus
How it was run: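 Compound (20 µM) in BPE buffer pH 7.1 was titrated with CT-DNA, 10–100 µM in 10 µM steps and then to 200 µM in 20 µM steps (base pairs). Spectra were recorded from 230–530 nm in a 10 mm quartz cuvette, referenced against a cuvette holding the same DNA concentration.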

[3] = target: T1, DNA topoisomerase 1 (Homo sapiens) (UniProt P11387); test: Inhibition of human topoisomerase 1-mediated DNA cleavage assessed as accumulation of nicked DNA at 1 to 50 uM by agarose gel electrophoresis
T1 sequence (whole entry): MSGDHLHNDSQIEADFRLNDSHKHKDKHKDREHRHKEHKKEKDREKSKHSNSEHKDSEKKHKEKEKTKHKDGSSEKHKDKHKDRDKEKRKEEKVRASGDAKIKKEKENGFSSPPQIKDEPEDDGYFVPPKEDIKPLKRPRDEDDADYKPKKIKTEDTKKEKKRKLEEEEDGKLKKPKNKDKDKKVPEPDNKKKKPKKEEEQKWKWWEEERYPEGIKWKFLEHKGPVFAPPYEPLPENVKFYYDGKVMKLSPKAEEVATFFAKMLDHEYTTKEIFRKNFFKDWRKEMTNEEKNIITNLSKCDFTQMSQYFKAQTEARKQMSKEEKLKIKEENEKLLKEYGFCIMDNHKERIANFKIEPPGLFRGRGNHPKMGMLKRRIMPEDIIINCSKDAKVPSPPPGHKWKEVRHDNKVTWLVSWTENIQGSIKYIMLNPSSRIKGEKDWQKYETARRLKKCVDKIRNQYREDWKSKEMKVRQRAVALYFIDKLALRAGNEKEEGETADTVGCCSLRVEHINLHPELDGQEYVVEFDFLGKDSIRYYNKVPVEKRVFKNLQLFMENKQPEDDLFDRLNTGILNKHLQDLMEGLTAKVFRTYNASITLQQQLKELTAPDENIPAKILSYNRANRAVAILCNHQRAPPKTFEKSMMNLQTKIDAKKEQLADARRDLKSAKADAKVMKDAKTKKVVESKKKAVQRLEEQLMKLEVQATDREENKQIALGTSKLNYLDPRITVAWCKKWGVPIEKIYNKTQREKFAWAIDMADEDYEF
How it was run: (§2)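 Supercoiled pUC19 plasmid was incubated with or without compound across the stated µM range, then relaxed with human topoisomerase I. Reactions were stopped with SDS and proteinase K. Samples were run on a 1% agarose gel in TBE for 2 h at 120 V and post-stained with ethidium bromide. Supercoiled, relaxed and nicked bands were scored under UV.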

DNA [4] = test: Binding affinity to calf thymus DNA assessed as change in melting temperature at 0.5 drug/DNA ratio by spectrophotometry; format: nucleic-acid assay; settings: Bos taurus
How it was run: (§3)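 CT-DNA (20 µM) was dialyzed and incubated alone or with compound at drug/base-pair ratio R 0.25–1 in BPE buffer (6 mM Na2HPO4, 2 mM NaH2PO4, 1 mM EDTA, pH 7.1). A260 was read every min from 20–100 °C at 1 °C/min against a compound-matched reference. Tm was taken from the first-derivative midpoint, and ΔTm = Tm(drug+DNA) − Tm(DNA alone).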

Nucleic Acid [5] = test: Binding affinity to Escherichia coli supercoiled pUC19 DNA assessed as intercalation at 20 to 50 uM by agarose gel electrophoresis in presence of human DNA topoisomerase 1; format: nucleic-acid assay; how it was run: as §2
DNA [6] = test: Binding affinity to calf thymus DNA assessed as change in melting temperature at 1 drug/DNA ratio by spectrophotometry; format: nucleic-acid assay; settings: Bos taurus; how it was run: as §3
[7] = target: DNA topoisomerase 2-alpha (Homo sapiens) (UniProt P11388); test: Inhibition of DNA topoisomerase 2 (unknown origin)-mediated DNA cleavage assessed as linear band at 50 uM by agarose gel electrophoresis
How it was run: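 Topoisomerase II DNA cleavage assay was run per an earlier method, with etoposide as the Topo II poison positive control. Compounds came from 10 mM DMSO stocks freshly diluted in aqueous buffer.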

DNA [8] = test: Binding affinity to calf thymus DNA assessed as change in melting temperature at 0.25 drug/DNA ratio by spectrophotometry; format: nucleic-acid assay; settings: Bos taurus; how it was run: as §3
Nucleic Acid [9] = test: Binding affinity to Escherichia coli supercoiled pUC19 DNA assessed as intercalation at 1 to 50 uM by agarose gel electrophoresis in presence of human DNA topoisomerase 1; format: nucleic-acid assay; how it was run: as §2
DNA [10] = test: Binding affinity to calf thymus DNA at 50 uM by circular dichroism spectra analysis; format: nucleic-acid assay; settings: Bos taurus
How it was run: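 Drug (50 µM) was incubated in BPE buffer with or without CT-DNA at 0.1–100 µM. CD spectra were recorded from 480 to 230 nm in a 10 mm quartz cell at 20 °C under Peltier control.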

[11] = Binding affinity to DNA (unknown origin) assessed as inhibition of DNase1-mediated cleavage at 2 to 5 uM by DNase1 footprinting assay
How it was run: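 DNase I footprinting run essentially per an earlier protocol. Gels were exposed to a storage screen at room temperature and then scanned. Compounds were made as 10 mM DMSO stocks and freshly diluted into aqueous buffer.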

Nucleic Acid [12] = test: Binding affinity to Escherichia coli supercoiled pUC19 DNA assessed as intercalation at 0.2 to 5 uM by agarose gel electrophoresis in presence of human DNA topoisomerase 1; format: nucleic-acid assay; how it was run: as §2

Sequence of DNA topoisomerase 2-alpha (Homo sapiens) (P11388 whole entry): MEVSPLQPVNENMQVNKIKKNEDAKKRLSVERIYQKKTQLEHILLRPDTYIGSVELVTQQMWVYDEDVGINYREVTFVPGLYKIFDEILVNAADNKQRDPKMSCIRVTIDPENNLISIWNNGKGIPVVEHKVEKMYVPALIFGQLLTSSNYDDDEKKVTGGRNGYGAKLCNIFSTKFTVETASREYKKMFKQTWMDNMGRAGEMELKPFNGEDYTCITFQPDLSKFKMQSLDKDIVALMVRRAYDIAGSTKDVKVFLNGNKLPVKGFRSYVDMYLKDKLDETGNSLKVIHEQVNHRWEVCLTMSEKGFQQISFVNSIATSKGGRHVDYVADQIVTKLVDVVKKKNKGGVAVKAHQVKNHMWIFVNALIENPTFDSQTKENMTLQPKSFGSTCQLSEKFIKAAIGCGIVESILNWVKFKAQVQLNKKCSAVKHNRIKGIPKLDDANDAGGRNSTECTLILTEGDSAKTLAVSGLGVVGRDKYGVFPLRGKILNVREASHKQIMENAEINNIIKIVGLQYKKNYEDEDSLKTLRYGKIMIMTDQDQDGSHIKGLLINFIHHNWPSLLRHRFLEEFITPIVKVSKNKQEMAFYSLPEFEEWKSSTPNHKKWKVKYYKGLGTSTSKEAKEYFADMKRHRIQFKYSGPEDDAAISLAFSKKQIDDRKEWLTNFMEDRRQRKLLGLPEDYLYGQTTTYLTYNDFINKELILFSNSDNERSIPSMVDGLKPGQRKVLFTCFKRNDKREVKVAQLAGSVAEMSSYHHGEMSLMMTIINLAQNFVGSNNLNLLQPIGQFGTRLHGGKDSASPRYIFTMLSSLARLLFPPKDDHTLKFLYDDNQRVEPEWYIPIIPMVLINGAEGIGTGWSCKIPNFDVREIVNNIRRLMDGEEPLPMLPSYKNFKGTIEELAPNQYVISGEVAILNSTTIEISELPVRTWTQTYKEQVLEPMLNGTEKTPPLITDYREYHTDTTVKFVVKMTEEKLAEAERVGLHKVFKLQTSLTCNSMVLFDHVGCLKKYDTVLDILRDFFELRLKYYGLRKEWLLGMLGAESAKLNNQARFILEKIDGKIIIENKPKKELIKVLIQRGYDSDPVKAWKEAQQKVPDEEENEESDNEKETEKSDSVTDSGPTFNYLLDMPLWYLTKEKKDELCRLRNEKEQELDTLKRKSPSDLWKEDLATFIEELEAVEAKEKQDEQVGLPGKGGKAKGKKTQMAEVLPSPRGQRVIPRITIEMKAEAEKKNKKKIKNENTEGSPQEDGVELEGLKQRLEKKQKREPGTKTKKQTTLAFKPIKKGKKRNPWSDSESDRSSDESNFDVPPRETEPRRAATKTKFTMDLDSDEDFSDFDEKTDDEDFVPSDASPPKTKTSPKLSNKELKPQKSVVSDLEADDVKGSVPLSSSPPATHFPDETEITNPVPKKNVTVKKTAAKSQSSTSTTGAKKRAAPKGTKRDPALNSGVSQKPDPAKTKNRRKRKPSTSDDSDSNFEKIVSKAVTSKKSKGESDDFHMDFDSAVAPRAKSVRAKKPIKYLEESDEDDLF

inhibition [3]	Topo II DNA cleavage inhibition (active/not active) [7]	Activity (DNA [4])	Activity (DNA [6])	Activity (DNA [8])	SMILES	IC50 (MCF7; Homo sapiens, MCF7, 72 h)	IC50 ([1]; Homo sapiens, NCI-H460, 72 h)	IC50 (HCT-116; Homo sapiens, HCT-116, 72 h)	other results
inactive	inactive	–	–	–	CN(C)c1ccc2c(c1)c1c(sc3ccccc31)c(=O)n2C	16 µM	13 µM	5 µM	Activity (DNA [2]): 46%; ΔTm (DNA [4]): 0 °C; Activity (Nucleic Acid [5]): Active; ΔTm (DNA [6]): 3 °C
–	inactive	inactive	inactive	inactive	O=C(Nc1ccc([N+](=O)[O-])cc1)c1sc2ccccc2c1Cl	> 100 µM	55 µM	≥ 100 µM	–
–	inactive	inactive	inactive	inactive	CC(=O)Nc1ccc(NC(=O)c2sc3ccccc3c2Cl)cc1	> 100 µM	> 100 µM	> 100 µM	–
inactive	inactive	inactive	inactive	inactive	CN(C)c1ccc2[nH]c(=O)c3sc4ccccc4c3c2c1	7 µM	37 µM	7 µM	Activity (Nucleic Acid [9]): inactive
–	inactive	inactive	inactive	inactive	CN(C)c1ccc(NC(=O)c2sc3ccccc3c2Cl)cc1	> 100 µM	> 100 µM	> 100 µM	–
inactive	inactive	inactive	inactive	inactive	CC(=O)Nc1ccc2[nH]c(=O)c3sc4ccccc4c3c2c1	76 µM	> 100 µM	30 µM	Activity (Nucleic Acid [5]): Active
inactive	inactive	inactive	inactive	inactive	Nc1ccc(NC(=O)c2sc3ccccc3c2Cl)cc1 [listing 3 of 3 here]	–	–	–	Activity (Nucleic Acid [9]): inactive
inactive	Active	–	–	–	C[N+](C)(C)c1ccc(NC(=O)c2sc3ccccc3c2Cl)cc1	17 µM	20 µM	17 µM	Activity (DNA [2]): 23%; ΔTm (DNA [4]): 1 °C; Activity (Nucleic Acid [5]): Active; ΔTm (DNA [6]): 3 °C
inactive	inactive	–	–	–	CC(=O)Nc1ccc2c(c1)c1c(sc3ccccc31)c(=O)n2CCCN(C)C	0.6 µM	0.3 µM	0.2 µM	Activity (DNA [2]): 24%; ΔTm (DNA [4]): 12.7 °C; ΔTm (DNA [6]): 19 °C; ΔTm (DNA [8]): 10 °C; Activity [11]: Active; Activity (Nucleic Acid [12]): Active

Further lines, the molecule ahead of its results:

SMILES	inhibition [3]	Topo II DNA cleavage inhibition (active/not active) [7]	Activity (DNA [4])	Activity (DNA [6])	Activity (DNA [8])	IC50 (MCF7; Homo sapiens, MCF7, 72 h)	IC50 ([1]; Homo sapiens, NCI-H460, 72 h)	IC50 (HCT-116; Homo sapiens, HCT-116, 72 h)	other results
CN(C)c1ccc(NC(=O)c2sc3sccc3c2Cl)cc1	–	–	–	–	–	> 100 µM	> 100 µM	> 100 µM	–
Nc1ccc2[nH]c(=O)c3sc4ccccc4c3c2c1 [listing 1 of 3 here]	–	–	–	–	–	–	–	–	IC50 ([1]; nci-h460): 9 µM; IC50 (HCT-116; hct-116): 4 µM
CC(=O)N(C)c1ccc2c(c1)c1c(sc3ccccc31)c(=O)n2C	–	–	–	–	–	≥ 100 µM	40 µM	14 µM	–
Nc1ccc(NC(=O)c2sc3ccccc3c2Cl)cc1 [listing 1 of 3 here]	–	–	–	–	–	–	–	–	IC50 (MCF7; mcf7): ≥ 100 µM
O=c1[nH]c2ccc([N+](=O)[O-])cc2c2c1sc1ccccc12	inactive	inactive	–	–	–	49 µM	18 µM	22 µM	Activity (Nucleic Acid [9]): inactive
Nc1ccc(NC(=O)c2sc3ccccc3c2Cl)cc1 [listing 2 of 3 here]	–	–	–	–	–	–	> 100 µM	≥ 100 µM	IC50 (MCF7; mcf7): 24 µM
O=C(Nc1ccc([N+](=O)[O-])cc1)c1sc2sccc2c1Cl	–	–	–	–	–	≥ 100 µM	> 100 µM	> 100 µM	–
Nc1ccc2[nH]c(=O)c3sc4ccccc4c3c2c1 [listing 2 of 3 here]	inactive	inactive	inactive	inactive	inactive	–	–	–	Activity (DNA [2]): 58%; ΔTm (DNA [4]): 2 °C; Activity (Nucleic Acid [5]): Active
Nc1ccc2[nH]c(=O)c3sc4ccccc4c3c2c1 [listing 3 of 3 here]	–	–	–	–	–	2 µM	6 µM	3 µM	–
CC(=O)Nc1ccc(NC(=O)c2sc3sccc3c2Cl)cc1	–	–	–	–	–	> 100 µM	> 100 µM	≥ 100 µM	–
Cn1c(=O)c2sc3ccccc3c2c2cc([N+](C)(C)C)ccc21	inactive	inactive	–	–	–	10 µM	18 µM	5 µM	Activity (DNA [10]): inactive; Activity (DNA [2]): 48%; ΔTm (DNA [4]): 2.9 °C; ΔTm (DNA [6]): 5.9 °C; Activity [11]: Active; Activity (Nucleic Acid [12]): Active
